Screening results deposited in PubChem BioAssay by several laboratories.
The list is not random: actives were taken first. Their share in the collection is about 2.3%.
Rpn11 inh – Rpn11 (human) deubiquitinase inhibition; 0.59% of 360,000 active; calls only at 20 µM; AID 588493; O00487; human 26S proteasome, Ub4-pepOG fluorescence polarization; 20S core pre-blocked with epoxomicin;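 active = inhibition at 20 µM, scaled to each plate's controls, above about 33%, limit read from the data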
Target sequence (O00487 whole entry, looked up): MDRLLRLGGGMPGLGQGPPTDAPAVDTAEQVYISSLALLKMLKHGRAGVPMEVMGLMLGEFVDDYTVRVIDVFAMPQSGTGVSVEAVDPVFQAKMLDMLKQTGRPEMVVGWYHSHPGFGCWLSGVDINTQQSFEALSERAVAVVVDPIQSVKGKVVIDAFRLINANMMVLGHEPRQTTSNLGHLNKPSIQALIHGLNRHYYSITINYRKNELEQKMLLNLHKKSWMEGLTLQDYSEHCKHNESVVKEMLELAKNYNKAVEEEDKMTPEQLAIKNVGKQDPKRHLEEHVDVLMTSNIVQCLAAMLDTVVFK
CSN deneddyl inh – CSN deneddylation inhibition. Q92905. Purified CSN, SCF-Nedd8-OG deneddylation, fluorescence polarization. inhibition, % at 12.5 µM. 0.38% of 360,000 active;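 active = pattern-corrected inhibition above about 35%, with an unprinted fluorescence ratio check between 0.5 and 1.5, limit read from the data, passing the limit was not always enough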;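 also: 0% = enzyme with substrate and 100% = substrate without enzyme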
Target sequence (Q92905 whole entry, looked up, one chain of several): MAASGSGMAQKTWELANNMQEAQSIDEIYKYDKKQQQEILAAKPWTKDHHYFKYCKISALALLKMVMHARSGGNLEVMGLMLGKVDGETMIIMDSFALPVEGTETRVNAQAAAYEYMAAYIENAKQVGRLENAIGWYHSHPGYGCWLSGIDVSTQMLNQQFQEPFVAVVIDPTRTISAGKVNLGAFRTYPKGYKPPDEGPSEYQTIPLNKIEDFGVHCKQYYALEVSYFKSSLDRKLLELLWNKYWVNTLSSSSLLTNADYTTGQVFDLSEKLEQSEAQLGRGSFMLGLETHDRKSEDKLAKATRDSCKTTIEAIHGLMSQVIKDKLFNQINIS
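assay system = purified human Csn5 enzyme expressed in HEK293T cells | amount = 0.24 nM enzyme | buffer or medium = Tris/NaCl/DTT buffer, pH 7.5 | reagent = 10 nM SCFSkp2-Nedd8OG | compound = one concentration, 12.5 µM, 0.25% DMSO | times = 90 min reaction at room temperature | signal = FP | read-out basis = % inhibition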
CRFR2-BP antag – CRF-BP/CRF-R2 complex antagonism; 0.59% of 350,000 active; inhibition, % at 11.8 µM; HEK293 CRF-R2/CRF-BP, CRF-induced calcium fluorescence;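 active = inhibition of the ligand-induced calcium signal above about 50% at the single tested concentration, limit read from the data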
TPT1 inh – inhibitors of Candida albicans tRNA 2'-phosphotransferase TPT1; recombinant caTPT1, FP RNA substrate dephosphorylation; inhibition, % at 5 µM; 0.81% of 300,000 active; AID 1962;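 active = inhibition above the mean of all tested compounds plus 3 SD, set per screening campaign, cut at about 24% in these data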;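 also: plate controls were DMSO alone for no effect and ferristatin control at 100 nM for full effect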
HNF4A DNA FP – change in binding of human HNF4 alpha to DNA; 0.3% of 360,000 active; P41235; activity change, % at 10 µM; HNF4a-FITC DNA binding, fluorescence polarization, 1 h; in the data active = activity change above about 30%, passing the limit was not always enough
CRFBP-R2 agonist – agonists of human CRF-binding protein/CRF-R2 receptor complex; 0.46% of 350,000 active; HEK293 CRF-R2/CRF-BP, calcium dye fluorescence (FLIPR); percent of saturating CRF peptide response; activation, % at 13.2 µM; AID 588473;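 active = activation of at least 50%, plus an integration ratio under a set limit after plate pattern correction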;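 also: plate controls were neutral control wells without compound for no effect and CRF at EC100 for full effect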
Starred values were filed as active, the others as inactive; i = inactive; . = no result shown; + = active, no number; ! = not active in a repeat.

SMILES | Rpn11 inh | CSN deneddyl inh | CRFR2-BP antag | TPT1 inh | HNF4A DNA FP | CRFBP-R2 agonist
CCN(CC)c1ccc(/C=N/NC(=O)c2ccoc2C)cc1 | i | -1 | -12 | 4 | 1 | 1
O=C(NC(=S)Nc1ccccn1)c1cncc(Br)c1 | i | 3 | -31 | 3 | 66* | 2
CCOC(=O)c1ccc(NC(=S)N2CCSC2c2ccc(OC)cc2)cc1 (stereo not given) | i | 4 | -48 | 3 | 3 | 37
CN(C(=O)CN1C(=O)/C(=C/c2ccccc2Cl)SC1=S)C1CCS(=O)(=O)C1 (stereo not given) | i | -1 | 53* | 1 | -3 | 6
COc1ccc2cc(C(=O)Nc3ccc(F)cc3)sc(=O)c2c1OC | i | 41* | -7 | -5 | -1 | -2
N#CNC(=Nc1cccc(F)c1)SCc1cccc(F)c1 | i | 3 | 34 | -1 | 2 | 44
O=C1NC(Cc2c[nH]c3ccccc23)C(=O)N1Cc1cccc2ccccc12 (stereo not given) | i | 3 | 51* | -1 | 4 | 1
O=C(Nc1ncc(Cc2ccc(Cl)cc2Cl)s1)c1ccc([N+](=O)[O-])cc1 | i | -2 | -172 | -1 | 0 | 74*
CSCCC(NC(=O)c1cccc(C)c1)C(=O)NCc1cccs1 (stereo not given) | i | -2 | -6 | . | -3 | -1
Cc1noc(/C=C/c2cccnc2)c1[N+](=O)[O-] | i | -1 | 3 | -2 | -2 | -5
COc1cccc(N2CC(C(=O)Nc3nnc(SCC(=O)c4ccccc4)s3)CC2=O)c1 (stereo not given) | i | -5 | 24 | 2 | 2 | -1
N[C@@H](Cc1cc(I)c(Oc2ccc(O)c(I)c2)c(I)c1)C(=O)O | +! | 13 | -15 | 3 | -6 | 1
COC(=O)C1=NN(c2ccccc2)C2(S1)SC(C(C)=O)=C(C)N2c1ccccc1 (stereo not given) | i | 2 | 65* | 0 | 0 | -1
COc1cccc2sc3ccc(NCCC4CCCN4C)cc3c(=O)c12 (stereo not given) | i | -8 | -5 | -8 | -13 | 7
O=C(NCCc1cn[nH]c1)C1CCC(=O)N(CCc2cccc(F)c2)C1 (stereo not given) | i | 0 | 104* | -2 | -1 | -1
Cc1cc(-c2csc(NC(=O)c3ccc(=O)[nH]c3)n2)c(C)n1Cc1ccccc1 | i | 26 | 12 | 15 | 9 | 13
COc1cccc(C(C2C(=O)CC(C)(C)CC2=O)C2C(=O)CC(C)(C)CC2=O)c1 | i | -2 | 14 | -3 | -2 | -2
COc1ccc2sc(/C=C/c3ccccc3O)[n+](C)c2c1 | . | 127 | -78 | . | 51* | 45
CC1CCCC(C)N1CCCNC(=O)Cn1ncc2c([nH]c3ccccc32)c1=O (stereo not given) | i | -1 | 2 | 2 | -4 | 1
O=C(O)CCNc1nc(-c2ccccc2)c2cc(Br)ccc2n1 | i | 1 | -25 | . | 1 | 96*
CCOC(=O)C1=C(c2ccccc2)N=c2s/c(=C\c3cc(OC)c(OC)c(OC)c3)c(=O)n2C1c1cccs1 (stereo not given) | i | -1 | -37 | 18 | 13 | 46
C/C(N)=C(/C#N)C(=O)CSc1n[nH]c(-c2cccs2)n1 | i | 0 | -12 | 4 | 1 | 2
O=C(Nc1cccc(NC(=O)c2cccc([N+](=O)[O-])c2)n1)c1cccc([N+](=O)[O-])c1 | i | 3 | 6 | -3 | -1 | 1
COC(=O)CCCC1=CC2=C(c3ccccc3)C(=O)C(C)(OC(=O)C3CCCC3)C(=O)C2=CN1CCc1ccccn1 (stereo not given) | i | -3 | 57* | -6 | -2 | 2
CN(c1ccc(-c2csc(NC(=O)C3CC(=O)N(Cc4ccco4)C3)n2)cc1)S(C)(=O)=O (stereo not given) | i | 1 | -6 | . | -4 | -2
SMILES | Rpn11 inh | CSN deneddyl inh | CRFR2-BP antag | TPT1 inh | HNF4A DNA FP | CRFBP-R2 agonist
CCCCn1c(NC(=O)c2ccc(F)cc2)c(C#N)c2nc3ccccc3nc21 | . | . | . | 81* | . | .
COc1ccc2noc3c2c1C(=O)c1ccccc1-3 | i | -79 | -115 | -32 | -105 | 169*
ON1C(c2ccc(Cl)cc2Cl)N(O)[C@H]2CCCC[C@H]21 (stereo not given in full) | i | 1 | 51* | -2 | 1 | -2
O=C(O)C(Cc1ccccc1)N1C(=O)/C(=C/c2cccnc2)SC1=S (stereo not given) | i | 3 | 11 | 3 | 8 | -1
Cn1c(SCC(=O)Nc2ccc(Cl)cc2)nnc1C1CC1 | i | -6 | -3 | -1 | 1 | 0
Cc1cc(C)c2nc3nc(C)c(C)cc3c(N)c2c1 | i | 9 | 111* | . | 2 | 71*
Cc1ccc(NC(=O)COC(=O)CN2C(=O)NC3(CCCC3)C2=O)cc1S(=O)(=O)N(C)C | i | -1 | 61* | 0 | -3 | 2
COc1cc(/C=C2\C(=O)N(C)C(=S)N2C)ccc1O | i | 8 | -12 | 9 | 6 | -1
COc1cc(-c2nc(-c3ccccc3)c(-c3ccc(F)cc3)[nH]2)cc2c1OCO2 | i | -6 | -21 | 3 | -1 | 4
Cc1cc(C(=O)N2CCN(c3ccc([N+](=O)[O-])cc3)CC2)c(C)o1 | i | 1 | 11 | 5 | -1 | 0
Oc1ccccc1C=NN=Cc1c(O)ccc2ccccc12 | . | -61 | -116 | . | 34 | 144*
CC1=NOC(=O)/C1=C\c1ccc(-c2cccc(Cl)c2)o1 | i | 9 | -44 | 12 | 1 | 64*
O=C(Nc1ccn(CCCNCc2ccc3c(c2)OCO3)c(=O)n1)OCc1ccccc1 | i | 1 | 110* | . | 1 | 1
O=C(O)c1ccccc1NC(=S)NC(=O)c1cccc2ccccc12 | i | -4 | 21 | 4 | 1 | 2
O=C(NC1CCCCC1)c1cccc2c1C(=O)c1ccc(N3CCCC3)cc1S2(=O)=O | . | 26 | -20 | . | 74 | 36
Cc1ccc(/C=c2\sc3nc(-c4cccs4)nn3c2=O)o1 | i | 44* | 1 | 9 | 1 | 1
O=C1c2ccccc2S(=O)(=O)c2cc(C(=O)N3CCC(O)CC3)ccc21 | i | 4 | -10 | 1 | -1 | 0
N#Cc1c(SCc2ccccc2)sc(C(=O)c2ccccc2)c1N | i | 0 | -9 | -2 | 5 | 0
COc1ccc(-c2noc(CN(C(=O)c3ccc4c(c3)OCO4)C(C)C)n2)cc1 | i | 5 | -10 | 2 | 1 | 0
COc1ccc(N2C(=O)c3cccc4cccc(c34)C2=O)cc1 | i | 3 | -89 | 0 | -1 | 85*
